Screening results: PubChem BioAssay, several laboratories
Insulin prom up – MIN6 insulin promoter up-regulation; MIN6 insulin promoter-GFP reporter, high-content imaging; active compounds read high; z-score at 5 µM; actives 0.3% (n = 190,000); AID 1625;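 active = z-score above 3 at 5 µM with at least 500 cells counted in the well; inconclusive = wells under 500 cells, flagged as cytotoxic or low count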
WT yeast gro inh – growth inhibition of WT yeast, mitochondrial fusion screen; actives 2.1% (n = 190,000); inhibition, % at 10 µM; mitochondrial fusion phenotypic screen, WT strain; in the data active = inhibition above about 58%; tested in S. cerevisiae
Autophagy HCS – autophagy modulation, high-content screen; MEF GFP-LC3 puncta imaging; test concentration mostly 10 µM; calls only at 10 µM (by protocol); actives 0.98% (n = 190,000);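 active = percentage of spot-positive cells more than 3 SD above its plate mean, without a fluorescence outlier flag or 80% toxicity; inconclusive = no clear call, values can overlap the other calls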
SKKanGAS inh – blocks kanamycin growth of S. pyogenes SKKanGAS strain. BacTiter-Glo, 6 h. inhibition, % at 7.5 µM. actives 1.3% (n = 300,000). AID 1662;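 active = mean replicate score, as percent of positive control median, at least 50; inconclusive = mean below 50 but one replicate at or above 50; inactive = mean and every replicate below 50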;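 note: strain carries kanamycin resistance gene driven by streptokinase promoter and grows in 40 µg/ml kanamycin; loss of luminescence reflects streptokinase promoter inhibition or plain growth inhibition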
Cl transport mod – modulates chloride dependent transport by human KCC2. Q9H2X9. AID 1456. actives 2.2% (n = 190,000). B-score of Tl+ flux slope (higher = more flux/activation; lower = inhibition) at 10 µM. KCC2 cells, thallium flux FluoZin-2 fluorescence;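 active = thallium flux slope and its plate-corrected score both differing from the plate sample mean at a set confidence after two filtering rounds, in either direction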;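 note: slope of fluorescence scaled to starting intensity during 10 to 20 s after thallium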
Rad51 HR inh – blocks human Rad51 in homologous recombination; hRad51 DNA strand exchange, fluorescence dequenching; inhibition, % at 10 µM; Q06609; AID 1385; actives 0.085% (n = 200,000);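 active = inhibition above 40% at the single screening dose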
Target sequence (Q06609 whole entry, looked up): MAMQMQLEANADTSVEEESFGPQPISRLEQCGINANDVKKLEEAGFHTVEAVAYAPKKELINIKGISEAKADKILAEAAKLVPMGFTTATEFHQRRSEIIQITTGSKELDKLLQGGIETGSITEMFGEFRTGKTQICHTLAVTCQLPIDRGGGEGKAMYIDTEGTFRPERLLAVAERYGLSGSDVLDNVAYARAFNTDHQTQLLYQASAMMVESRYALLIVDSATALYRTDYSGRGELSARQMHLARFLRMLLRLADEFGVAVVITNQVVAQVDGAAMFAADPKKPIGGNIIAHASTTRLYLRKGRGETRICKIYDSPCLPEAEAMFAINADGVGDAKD
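Material: Human Rad51 nucleoprotein filaments preassembled on unlabelled ssDNA | Also added: Labelled 47-mer dsDNA for strand exchange | Dosing: Single dose, 10 µM final compound | Schedule: 30-min compound preincubation and 15-min exchange, both room temperature | Technique: Fluorescence dequenching at 485/520 nm | Measure: Percent inhibition relative to plate controls and blanks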
KCC2 secondary – confirmation of human KCC2 transport modulators | AID 1713 | normalised thallium flux (F/F0 slope) at 10 µM | shares compounds with Cl transport mod | HEK293-KCC2, thallium flux, FluoZin2 fluorescence; active compounds read high | actives 15% (n = 3,700);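 active = thallium flux slope above the same plate's solvent-only control mean plus 3 SD; inconclusive = the two replicate wells disagree; inactive = no significant difference from solvent-only control wells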
KCC2 bumet counter – bumetanide-insensitive thallium flux in KCC2 cells with ouabain, counter-screen. HEK293-KCC2 + bumetanide/ouabain, thallium flux FluoZin2; active compounds read high. actives 49% (n = 3,700). normalized thallium flux at 10 µM. shares compounds with Cl transport mod;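 active = thallium entry rate above the same plate's blocked-transporter control wells by more than 3 SD; inconclusive = the two repeat wells disagree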;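 note: raw slope of fluorescence over initial fluorescence between 10 and 20 s after thallium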
KCC2 sec2 – KCC2 (human) modulation, second secondary assay; HEK293-KCC2, thallium flux FluoZin2 fluorescence; actives lie on both sides; F/F0 rise rate, 10–20 s post-thallium; normalized thallium flux at 10 µM; actives 23% (n = 3,700); shares compounds with Cl transport mod;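 active = thallium flux slope more than 3 SD above or below the plate's solvent-only control mean, mostly below; inconclusive = the two repeat wells disagreed; inactive = no significant shift from solvent-only controls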
HEK counter1 – counter-screen for KCC2 modulators: effect in parental HEK293 cells. thallium flux rate (normalised fluorescence) at 10 µM. shares compounds with Cl transport mod. thallium flux FluoZin2, ouabain; baseline-ratio fluorescence slope, 10–20 s after thallium. actives 46% (n = 3,700);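 active = thallium flux rate significantly above the same plate's solvent-only control wells, beyond their mean plus 3 SD; inconclusive = the two replicate wells gave conflicting results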
KCC2 retest ouab – KCC2 (human) modulation, ouabain retest; shares compounds with Cl transport mod; HEK293-KCC2, thallium flux FluoZin2 fluorescence; bidirectional: low = inhibitor, high = activator; raw Tl+ flux slope (below DMSO = inhibition, above = activation) at 10 µM; actives 48% (n = 3,700);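 active = thallium flux slope beyond 3 SD from same-plate DMSO control mean in most replicates, usually higher, sometimes lower; inconclusive = repeat tests gave conflicting results; inactive = no significant difference from controls in most replicates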;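 note: slope of initial-normalized fluorescence between seconds 10 and 20 after thallium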
HEK293 Tl flux2 – acts in parental HEK cells, second KCC2 counter-screen. thallium flux slope at 10 µM. HEK293 parental, thallium flux FluoZin-2 fluorescence slope. actives 33% (n = 3,700). shares compounds with Cl transport mod;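 active = thallium flux slope above the same plate's solvent-control mean plus 3 SD in both duplicate wells; inconclusive = duplicate wells that disagreed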;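 note: run without ouabain in cells lacking the KCC2 cotransporter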
Large screens that a line does not name were inactive (follow-up assays come after a bar, where shown). Shown are actives, neighbours in structure and some others; about 4.2% of the full set was active somewhere.

COCCN1CC(=O)N(c2cccc(C)c2C)C(c2ccc(Cl)cc2)C1=O (centres undefined)	none
O=C(CCc1nnc(COc2ccccc2)o1)NCc1ccccc1C(F)(F)F	Cl transport mod -3.19 | KCC2 secondary inactive | KCC2 bumet counter inactive | KCC2 sec2 inactive | HEK counter1 inactive | KCC2 retest ouab 0.0167 | HEK293 Tl flux2 inactive
CCn1c(=O)c2c(n3c(=S)[nH]nc13)-c1ccccc1CC21CCCCC1	Cl transport mod 65.1 | KCC2 secondary inactive | KCC2 bumet counter 0.0698 | KCC2 sec2 inconclusive | HEK counter1 0.0597 | KCC2 retest ouab 0.0593 | HEK293 Tl flux2 0.0345
COc1ccc(-c2csc(NC(=O)c3cccs3)c2C(=O)O)cc1OC	Cl transport mod -3.66 | KCC2 secondary inactive | KCC2 bumet counter inactive | KCC2 sec2 inactive | HEK counter1 inactive | KCC2 retest ouab 0.0165 | HEK293 Tl flux2 inactive
Cc1ccc(-c2ccc(C(=O)O)[nH]2)cc1	none (no result: Cl transport mod)
O=S(=O)(Nc1cccc2ncccc12)c1cccs1	WT yeast gro inh 59, SKKanGAS inh 87, Cl transport mod 29 | KCC2 secondary 0.025 | KCC2 bumet counter 0.069 | KCC2 sec2 0.037 | HEK counter1 0.027 | KCC2 retest ouab 0.048 | HEK293 Tl flux2 0.019
CCOC(=O)c1c(-c2cccs2)csc1NC(=O)CCCC(=O)O	none (no result: Cl transport mod, Rad51 HR inh) | KCC2 secondary inactive | KCC2 bumet counter 0.00596 | KCC2 sec2 inactive | HEK counter1 inconclusive | KCC2 retest ouab inactive | HEK293 Tl flux2 inactive
CCOC(=O)Cn1ncn(-c2ccc(OC(F)(F)F)cc2)c1=O	none (no result: Rad51 HR inh)
O=c1c2cc(F)ccc2[nH]c(=S)n1Cc1ccc(F)cc1	none (no result: Insulin prom up, WT yeast gro inh, Autophagy HCS, Cl transport mod, Rad51 HR inh)
O=C(NC(=S)Nc1cccc([N+](=O)[O-])c1)c1ccco1	Cl transport mod 28.1 | KCC2 secondary 0.0217 | KCC2 bumet counter 0.0788 | KCC2 sec2 inconclusive | HEK counter1 inconclusive | KCC2 retest ouab 0.0617 | HEK293 Tl flux2 0.0246
CCCCn1c(N)c(N(CCOC)C(=O)Cn2c(=O)oc3ccccc32)c(=O)[nH]c1=O	none (no result: Insulin prom up, WT yeast gro inh, Autophagy HCS, Cl transport mod, Rad51 HR inh)
Cc1ccsc1/C=C/c1ccc2ccccc2n1	none (no result: Rad51 HR inh)
O=C(Cn1nc(C(F)(F)F)c2c1CCC2)N1CCN(c2ccccc2)CC1	none (no result: Cl transport mod) | KCC2 secondary inactive | KCC2 bumet counter inactive | KCC2 sec2 inactive | HEK counter1 inactive | KCC2 retest ouab 0.0161 | HEK293 Tl flux2 inactive
CCC(=O)Oc1c(S(=O)(=O)c2ccc(C)cc2)c(C)nn1C(C)(C)C	none
O=S1(=O)CCN2C(=N1)Sc1c2ccc2c1CCCC2	Cl transport mod 7.72 | KCC2 secondary inactive | KCC2 bumet counter inactive | KCC2 sec2 inactive | HEK counter1 inactive | KCC2 retest ouab inactive | HEK293 Tl flux2 inactive
CCOc1ccc(N(CC(=O)NN=C2CCCC2)S(C)(=O)=O)cc1	none (no result: Insulin prom up, Rad51 HR inh)
